# Experimental data taken from ChEMBL document CHEMBL3102784, “Salicylanilide diethyl phosphates: synthesis, antimicrobial activity and cytotoxicity” (Bioorg Med Chem, 2014).
# Active and inactive are the calls of the source. The calls are words filed in the database; no cut-off is given here.
# Experiments:
# Staphylococcus aureus [1] = test: Antibacterial activity against Staphylococcus aureus CCM 4516/08 after 24 hrs by broth microdilution method; assay type: functional; conditions: CCM 4516/08, 24 h
# Method in brief: (§1)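 Broth microdilution in Mueller–Hinton broth, compounds dissolved in DMSO, tested over a dilution series from 500 downward. MIC taken as ≥95% growth reduction (IC95) versus drug-free control. Benzylpenicillin comparator. Readings at 24 and 48 h.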
# Staphylococcus aureus [2] = test: Antibacterial activity against methicillin-resistant Staphylococcus aureus H 5996/08 after 48 hrs by broth microdilution method; assay type: functional; conditions: H 5996/08, 48 h; method in brief: as §1
# [3] = system: Staphylococcus epidermidis; test: Antibacterial activity against Staphylococcus epidermidis H 6966/08 after 48 hrs by broth microdilution method; assay type: functional; conditions: H 6966/08, 48 h; method in brief: as §1
# HepG2 = test: Cytotoxicity against human HepG2 cells after 24 hrs by CellTiter assay; assay type: cell-based; conditions: HepG2, 24 h
# Method in brief: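 HepG2 cells (passage 27–33) in MEM with 10% FBS, L-glutamine and NEAA, seeded at 1×10^4 per well. Treated next day with compounds at 0.1–100 µM (or 0.1–25 µmol/L), triplicates, <1% DMSO, for 24 h at 37 °C, 5% CO2. MTS reagent added for 2 h, absorbance read at 490 nm. IC50 taken against untreated (100%) and 10% DMSO (0%) controls.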
# Pichia kudriavzevii [4] = test: Antifungal activity against Candida krusei E28 after 48 hrs by broth microdilution method; assay type: functional; conditions: E28, 48 h
# Method in brief: (§2)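 Broth microdilution in RPMI 1640 with glutamine, fluconazole as reference. For yeasts, MIC is ≥80% growth reduction (IC80) versus control. For filamentous fungi, the value is expressed as IC50. Readings at 24 and 48 h.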
# [5] = system: Mycobacterium tuberculosis; test: Antimycobacterial activity against Mycobacterium tuberculosis H37Rv My 331/88 after 14 days; assay type: functional; conditions: H37Rv My 331/88, 336 h
# Method in brief: (§3)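 Micromethod MIC in Šula's semisynthetic medium at 37 °C. Compounds added in DMSO at 1000 down to 0.032 µmol/L. Isoniazid standard in sterile water at 0.5–250 µmol/L. Inocula: H37Rv 10^3, M. avium 10^5, M. kansasii 10^4. Read at 14 and 21 d, plus 7 d for M. kansasii.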
# Staphylococcus aureus [6] = test: Antibacterial activity against methicillin-resistant Staphylococcus aureus H 5996/08 after 24 hrs by broth microdilution method; assay type: functional; conditions: H 5996/08, 24 h; method in brief: as §1
# Mycobacterium kansasii [7] = test: Antimycobacterial activity against Mycobacterium kansasii My 235/80 after 14 days; assay type: functional; conditions: My 235/80, 336 h; method in brief: as §3
# Pseudomonas aeruginosa = test: Antibacterial activity against Pseudomonas aeruginosa CCM 1961 at 500 micromol/L after 24 to 48 hrs by broth microdilution method; assay type: functional, organism-based; method in brief: as §1
# Lichtheimia corymbifera [8] = test: Antifungal activity against Absidia corymbifera 272 after 24 hrs by broth microdilution method; assay type: functional; conditions: Lichtheimia corymbifera, 272, 24 h; method in brief: as §2
# Candida albicans [9] = test: Antifungal activity against Candida albicans ATCC 44859 after 24 hrs by broth microdilution method; assay type: functional; conditions: ATCC 44859, 24 h; method in brief: as §2
# Klebsiella pneumoniae [10] = test: Antibacterial activity against ESBL-positive Klebsiella pneumoniae J 14368/08 at 500 micromol/L after 24 to 48 hrs by broth microdilution method; assay type: functional, organism-based; method in brief: as §1
# Pichia kudriavzevii [11] = test: Antifungal activity against Candida krusei E28 after 24 hrs by broth microdilution method; assay type: functional; conditions: E28, 24 h; method in brief: as §2
# Mycobacterium kansasii [12] = test: Antimycobacterial activity against Mycobacterium kansasii 6509/96 after 21 days; assay type: functional; conditions: 6509/96, 504 h; method in brief: as §3
# [13] = system: Trichophyton mentagrophytes; test: Antifungal activity against Trichophyton mentagrophytes 445 after 120 hrs by broth microdilution method; assay type: functional; conditions: Trichophyton mentagrophytes, 445, 120 h
# Method in brief: (§4)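 Filamentous dermatophyte tested by broth microdilution in RPMI 1640 with glutamine, fluconazole as reference. Value expressed as IC50 relative to growth control. Read at 72 and 120 h.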
# Aspergillus fumigatus [14] = test: Antifungal activity against Aspergillus fumigatus 231 after 24 hrs by broth microdilution method; assay type: functional; conditions: Aspergillus fumigatus, 231, 24 h; method in brief: as §2
# Mycobacterium kansasii [15] = test: Antimycobacterial activity against Mycobacterium kansasii My 235/80 after 21 days; assay type: functional; conditions: My 235/80, 504 h; method in brief: as §3
# Aspergillus fumigatus [16] = test: Antifungal activity against Aspergillus fumigatus 231 after 48 hrs by broth microdilution method; assay type: functional; conditions: Aspergillus fumigatus, 231, 48 h; method in brief: as §2
# Nakaseomyces glabratus = test: Antifungal activity against Candida glabrata 20/I at 500 micromol/L after 24 to 48 hrs by broth microdilution method; assay type: functional, organism-based; method in brief: as §2
# Enterococcus sp. = test: Antibacterial activity against Enterococcus sp. J 14365/08 at 500 micromol/L after 24 to 48 hrs by broth microdilution method; assay type: functional, organism-based; method in brief: as §1
# Mycobacterium kansasii [17] = test: Antimycobacterial activity against Mycobacterium kansasii 6509/96 after 7 days; assay type: functional; conditions: 6509/96, 168 h; method in brief: as §3
# [18] = system: Mycobacterium tuberculosis; test: Antimycobacterial activity against Mycobacterium tuberculosis H37Rv My 331/88 after 21 days; assay type: functional; conditions: H37Rv My 331/88, 504 h; method in brief: as §3
# Candida tropicalis = test: Antifungal activity against Candida tropicalis 156 at 500 micromol/L after 24 to 48 hrs by broth microdilution method; assay type: functional, organism-based; method in brief: as §2
# Mycobacterium kansasii [19] = test: Antimycobacterial activity against Mycobacterium kansasii 6509/96 after 14 days; assay type: functional; conditions: 6509/96, 336 h; method in brief: as §3
# Mycobacterium kansasii [20] = test: Antimycobacterial activity against Mycobacterium kansasii My 235/80 after 7 days; assay type: functional; conditions: My 235/80, 168 h; method in brief: as §3
# Klebsiella pneumoniae [21] = test: Antibacterial activity against Klebsiella pneumoniae D 11750/08 at 500 micromol/L after 24 to 48 hrs by broth microdilution method; assay type: functional, organism-based; method in brief: as §1
# Mycobacterium avium [22] = test: Antimycobacterial activity against isoniazid, rifampicin, ethambutol and ofloxacin-resistant Mycobacterium avium My 330/88 after 21 days; assay type: functional; conditions: My 330/88, 504 h; method in brief: as §3
# Candida albicans [23] = test: Antifungal activity against Candida albicans ATCC 44859 after 48 hrs by broth microdilution method; assay type: functional; conditions: ATCC 44859, 48 h; method in brief: as §2
# Escherichia coli = test: Antibacterial activity against Escherichia coli CCM 4517 at 500 micromol/L after 24 to 48 hrs by broth microdilution method; assay type: functional, organism-based; method in brief: as §1
# Lichtheimia corymbifera [24] = test: Antifungal activity against Absidia corymbifera 272 after 48 hrs by broth microdilution method; assay type: functional; conditions: Lichtheimia corymbifera, 272, 48 h; method in brief: as §2
# Trichosporon asahii [25] = test: Antifungal activity against Trichosporon asahii 1188 after 24 hrs by broth microdilution method; assay type: functional; conditions: Trichosporon asahii, 1188, 24 h; method in brief: as §2
# [26] = system: Trichophyton mentagrophytes; test: Antifungal activity against Trichophyton mentagrophytes 445 after 72 hrs by broth microdilution method; assay type: functional; conditions: Trichophyton mentagrophytes, 445, 72 h; method in brief: as §4
# [27] = system: Staphylococcus epidermidis; test: Antibacterial activity against Staphylococcus epidermidis H 6966/08 after 24 hrs by broth microdilution method; assay type: functional; conditions: H 6966/08, 24 h; method in brief: as §1
# Mycobacterium avium [28] = test: Antimycobacterial activity against isoniazid, rifampicin, ethambutol and ofloxacin-resistant Mycobacterium avium My 330/88 after 14 days; assay type: functional; conditions: My 330/88, 336 h; method in brief: as §3
# Trichosporon asahii [29] = test: Antifungal activity against Trichosporon asahii 1188 after 48 hrs by broth microdilution method; assay type: functional; conditions: Trichosporon asahii, 1188, 48 h; method in brief: as §2
# Staphylococcus aureus [30] = test: Antibacterial activity against Staphylococcus aureus CCM 4516/08 after 48 hrs by broth microdilution method; assay type: functional; conditions: CCM 4516/08, 48 h; method in brief: as §1
Structure (SMILES),MIC95 (Staphylococcus aureus [1]) [µM],MIC95 (Staphylococcus aureus [2]) [µM],MIC95 [3] [µM],IC50 (HepG2) [µM],MIC80 (Pichia kudriavzevii [4]) [µM],MIC [5] [µM],MIC95 (Staphylococcus aureus [6]) [µM],MIC (Mycobacterium kansasii [7]) [µM],Activity (Pseudomonas aeruginosa),MIC50 (Lichtheimia corymbifera [8]) [µM],MIC80 (Candida albicans [9]) [µM],Activity (Klebsiella pneumoniae [10]),MIC80 (Pichia kudriavzevii [11]) [µM],MIC (Mycobacterium kansasii [12]) [µM],MIC50 [13] [µM],MIC50 (Aspergillus fumigatus [14]) [µM],MIC (Mycobacterium kansasii [15]) [µM],MIC50 (Aspergillus fumigatus [16]) [µM],Activity (Nakaseomyces glabratus),Activity (Enterococcus sp.),further results
CCOP(=O)(OCC)Oc1ccc(Cl)cc1C(=O)Nc1ccc(Br)cc1,125,> 500,125,1.56,> 500,2,> 500,8,inactive,> 500,> 500,inactive,> 500,8,250,> 500,8,> 500,inactive,inactive,MIC (Mycobacterium kansasii [17]): 4 µM; MIC [18]: 2 µM; Activity (Candida tropicalis): inactive; MIC (Mycobacterium kansasii [19]): 8 µM; MIC (Mycobacterium kansasii [20]): 4 µM; Activity (Klebsiella pneumoniae [21]): inactive; MIC (Mycobacterium avium [22]): 8 µM; MIC80 (Candida albicans [23]): > 500 µM; Activity (Escherichia coli): inactive; MIC50 (Lichtheimia corymbifera [24]): > 500 µM; MIC80 (Trichosporon asahii [25]): > 500 µM; MIC50 [26]: 250 µM; MIC95 [27]: 125 µM; MIC (Mycobacterium avium [28]): 8 µM; MIC80 (Trichosporon asahii [29]): > 500 µM; MIC95 (Staphylococcus aureus [30]): 125 µM
CCOP(=O)(OCC)Oc1ccc(Br)cc1C(=O)Nc1ccc(Cl)cc1,500,> 500,> 500,6.81,> 500,2,500,4,inactive,> 500,> 500,inactive,> 500,4,> 500,> 500,8,> 500,inactive,inactive,MIC (Mycobacterium kansasii [17]): 4 µM; MIC [18]: 4 µM; Activity (Candida tropicalis): inactive; MIC (Mycobacterium kansasii [19]): 4 µM; MIC (Mycobacterium kansasii [20]): 4 µM; Activity (Klebsiella pneumoniae [21]): inactive; MIC (Mycobacterium avium [22]): 8 µM; MIC80 (Candida albicans [23]): > 500 µM; Activity (Escherichia coli): inactive; MIC50 (Lichtheimia corymbifera [24]): > 500 µM; MIC80 (Trichosporon asahii [25]): > 500 µM; MIC50 [26]: > 500 µM; MIC95 [27]: 500 µM; MIC (Mycobacterium avium [28]): 8 µM; MIC80 (Trichosporon asahii [29]): > 500 µM; MIC95 (Staphylococcus aureus [30]): > 500 µM
CCOP(=O)(OCC)Oc1cc(Cl)ccc1C(=O)Nc1ccc(F)cc1,250,> 500,> 500,33.8,> 500,16,> 500,16,inactive,> 500,> 500,inactive,> 500,32,500,> 500,16,> 500,inactive,inactive,MIC (Mycobacterium kansasii [17]): 16 µM; MIC [18]: 16 µM; Activity (Candida tropicalis): inactive; MIC (Mycobacterium kansasii [19]): 32 µM; MIC (Mycobacterium kansasii [20]): 16 µM; Activity (Klebsiella pneumoniae [21]): inactive; MIC (Mycobacterium avium [22]): 32 µM; MIC80 (Candida albicans [23]): > 500 µM; Activity (Escherichia coli): inactive; MIC50 (Lichtheimia corymbifera [24]): > 500 µM; MIC80 (Trichosporon asahii [25]): > 500 µM; MIC50 [26]: 500 µM; MIC95 [27]: > 500 µM; MIC (Mycobacterium avium [28]): 32 µM; MIC80 (Trichosporon asahii [29]): > 500 µM; MIC95 (Staphylococcus aureus [30]): 500 µM
